Calls of active or inactive are those of the source. No cut-off for these calls is given here.
Tests used:
Mus musculus [1] = assay: Decrease in total food intake in 3-day high fat diet fed C57BL/6 mouse at 10 mg/kg, po daily for 3 days; format: functional; design: scale not given: the % may be the effect or the level left
[2] = AUC (0 to infinity) in Sprague-Dawley rat at 1 mg/kg, iv; format: ADME, organism-based; design: time infinity, dose 1 mg/kg, route intravenous; conditions: plasma
Mus musculus [3] = assay: Toxicity in 28-day diet-induced obesity C57BL/6 mouse model assessed as liver alkaline phosphatase level at 1 to 3 mg/kg, po daily for 4 weeks; format: organism-based; design: dose 1-3 mg/kg, route oral; conditions: in vivo, 672 h
Summary of the method: (§1)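 C57BL/6 male mice kept on high fat diet 4 weeks before study (body weight about 40 g) and throughout; n = 10, dosed orally once daily for 4 weeks at 1 or 3 mg/kg, vehicle 5% PEG400, 0.25% Tween 80, 94.25% H2O; liver weight and ALT, AST, alkaline phosphatase assessed after 4 weeks.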

Mus musculus [4] = assay: Toxicity in 28-day diet-induced obesity C57BL/6 mouse model assessed as liver alanine aminotransferase level at 1 to 3 mg/kg, po daily for 4 weeks; format: organism-based; design: dose 1-3 mg/kg, route oral; conditions: in vivo, 672 h; summary of the method: as §1
Mus musculus [5] = assay: Decrease in plasma triglyceride level in 28-day diet-induced obesity C57BL/6 mouse model at 1 to 3 mg/kg, po daily for 4 weeks; format: functional, organism-based
Summary of the method: (§2)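 C57BL/6 male mice were fed high-fat diet for 4 weeks beforehand to about 40 g and kept on it throughout. Groups of n = 10 were dosed po once daily for 4 weeks at 1 or 3 mg/kg, or vehicle (5% PEG400, 0.25% Tween 80, 94.25% H2O). Food was weighed and replaced with pre-weighed food 3 times weekly. Fed plasma glucose was taken at 2 weeks and insulin at 4 weeks.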

Mus musculus [6] = assay: Decrease in total food intake in 28-day diet-induced obesity C57BL/6 mouse model at 1 to 3 mg/kg, po daily for 4 weeks measured on day 4
[7] = Cmax in Sprague-Dawley rat at 3 mg/kg, po; format: ADME, organism-based; design: dose 3 mg/kg, route oral; conditions: in vivo
[8] = Inhibition of MTP from dog liver microsomes by scintillation counting; design: species or system Canis lupus familiaris, Microsome
[9] = AUC (0 to infinity) in Sprague-Dawley rat plasma at 10 mg/kg, po; format: ADME, organism-based; design: time infinity, dose 10 mg/kg, route oral
Summary of the method: (§3)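 Dose-proportionality PK in Sprague–Dawley rats (n = 3) given single oral doses of 3, 10, 30 or 100 mg/kg. Liver and plasma were sampled at 0.5, 1, 2, 4 and 8 h and assayed for drug concentration to derive Cmax, AUC(0–∞) and T1/2.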

[10] = Cmax in Sprague-Dawley rat liver at 10 mg/kg, po; format: ADME, organism-based; design: dose 10 mg/kg, route oral; summary of the method: as §3
HepG2 = assay: Inhibition of apoB secretion in human HepG2 cells after 40 hrs by ELISA; format: functional, cell-based; conditions: HepG2, 40 h
Mus musculus [11] = assay: Decrease in total food intake in 28-day diet-induced obesity C57BL/6 mouse model at 3 mg/kg, po daily for 4 weeks measured on day 21; format: functional; design: scale not given: the % may be the effect or the level left; summary of the method: as §2
Mus musculus [12] = assay: Decrease in plasma triglyceride level in […] C57BL/6 mouse at 3 mg/kg, po daily for 3 days measured after 6 hrs; format: functional; design: scale not given: the % may be the effect or the level left
Summary of the method: (§4)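 Lean C57BL/6 mice were given high-fat diet for 1 week, then dosed orally once daily in the evening for 3 days. Food intake and body weight were recorded daily. At the end a morning dose was given, and blood was drawn at 30 min, 2 h and 6 h for plasma triglycerides.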

Mus musculus [13] = assay: Toxicity in 28-day diet-induced obesity C57BL/6 mouse model assessed as increase in liver weight at 1 to 3 mg/kg, po daily for 4 weeks; format: organism-based; design: dose 1-3 mg/kg, route oral; conditions: in vivo, 672 h; summary of the method: as §1
[14] = Half life in Sprague-Dawley rat liver at 10 mg/kg, po; format: ADME, organism-based; design: dose 10 mg/kg, route oral; summary of the method: as §3
[15] = Half life in Sprague-Dawley rat liver at 100 mg/kg, po; format: ADME, organism-based; design: dose 100 mg/kg, route oral; summary of the method: as §3
[16] = Oral bioavailability in Sprague-Dawley rat at 3 mg/kg; format: ADME, organism-based; conditions: in vivo
Summary of the method: (§5)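 Rats dosed orally at 3 mg/kg; Cmax, Tmax, oral half-life and AUC determined from plasma, and oral bioavailability (%F) calculated against the 1 mg/kg IV bolus.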

[17] = Half life in Sprague-Dawley rat plasma at 3 mg/kg, po; format: ADME, organism-based; design: dose 3 mg/kg, route oral; summary of the method: as §3
[18] = Cmax in Sprague-Dawley rat plasma at 30 mg/kg, po; format: ADME, organism-based; design: dose 30 mg/kg, route oral; summary of the method: as §3
[19] = Cmax in Sprague-Dawley rat liver at 100 mg/kg, po; format: ADME, organism-based; design: dose 100 mg/kg, route oral; summary of the method: as §3
[20] = Half life in Sprague-Dawley rat at 1 mg/kg, iv; format: ADME, organism-based; design: dose 1 mg/kg, route intravenous; conditions: in vivo
[21] = Tmax in Sprague-Dawley rat at 3 mg/kg, po; format: ADME, organism-based; design: dose 3 mg/kg, route oral; conditions: in vivo; summary of the method: as §5
[22] = Half life in Sprague-Dawley rat liver at 3 mg/kg, po; format: ADME, organism-based; design: dose 3 mg/kg, route oral; summary of the method: as §3
Mus musculus [23] = assay: Decrease in total food intake in 3-day high fat diet fed C57BL/6 mouse at 3 mg/kg, po daily for 3 days; format: functional; design: scale not given: the % may be the effect or the level left; summary of the method: as §4
[24] = Half life in Sprague-Dawley rat at 3 mg/kg, po; format: ADME, organism-based; design: dose 3 mg/kg, route oral; conditions: in vivo
Mus musculus [25] = assay: Decrease in plasma glucose level in 28-day diet-induced obesity C57BL/6 mouse model at 1 to 3 mg/kg, po daily for 4 weeks measured on week 2; format: functional, organism-based; summary of the method: as §2
[26] = AUC (0 to infinity) in Sprague-Dawley rat plasma at 3 mg/kg, po; format: ADME, organism-based; design: time infinity, dose 3 mg/kg, route oral; summary of the method: as §3
[27] = Cmax in Sprague-Dawley rat plasma at 100 mg/kg, po; format: ADME, organism-based; design: dose 100 mg/kg, route oral; summary of the method: as §3
[28] = AUC (0 to infinity) in Sprague-Dawley rat at 3 mg/kg, po; format: ADME, organism-based; design: dose 3 mg/kg, route oral, time infinity; conditions: plasma

CC(C)c1ccc(-c2ccccc2C(=O)Nc2ccc3nc(C(=O)N[C@H](C(=O)N(C)Cc4ccc(F)cc4)c4ccccc4)sc3c2)cc1
Activity (Mus musculus [1]): 19%
AUC(0-inf) [2]: 976 ng·h/mL
Activity (Mus musculus [3]): Non-toxic
Activity (Mus musculus [4]): Non-toxic
Activity (Mus musculus [5]): Active
Activity (Mus musculus [6]): Active
Cmax [7]: 22.2 ng/mL
IC50 [8]: 11.2 nM
AUC(0-inf) [9]: 224 ng·h/mL
Cmax [10]: 90.1 µg/kg
IC50 (HepG2): 6.2 nM
Activity (Mus musculus [11]): 12%
Activity (Mus musculus [12]): 11%
Activity (Mus musculus [13]): Non-toxic
half-life [14]: 19.4 h
half-life [15]: 6.44 h
bioavailability [16]: 1.29%
half-life [17]: 2.42 h
Cmax [18]: 49.5 ng/mL
Cmax [19]: 84 µg/kg
half-life [20]: 2 h
Tmax [21]: 0.5 h
half-life [22]: 10.7 h
Activity (Mus musculus [23]): 14%
half-life [24]: 2.13 h
Activity (Mus musculus [25]): Active
AUC(0-inf) [26]: 109 ng·h/mL
Cmax [27]: 69.5 ng/mL
AUC(0-inf) [28]: 40.8 ng·h/mL
